Measured values: ChEMBL document CHEMBL1129266, “Synthesis and biological activity of NK-1 selective, N-backbone cyclic analogs of the C-terminal hexapeptide of substance P” (J Med Chem, 1996)
pEC50: −log10 of the molar value. Starred links: 1 amine or outer side, 2 acyl side, 3 side chain; linkers in the order of their positions; H or OH if unused. Positions of bridges follow the written chain, without caps; N, C: chain ends. Non-standard residues stand in square brackets, D forms with d. Residues, ends and D or L forms follow the SMILES beside them. *: point of attachment. N(6-aminohexyl)Gly = O=C(CN(CCCCCCN[*:3])[*:1])[*:2]; NGly(3-aminopropyl) = O=C(CN(CCCN[*:3])[*:1])[*:2]; N(2-Aminoethyl)Gly = O=C(CN(CCN[*:3])[*:1])[*:2]; Adipoyl = O=C(CCCCC(=O)[*:2])[*:1]; Glutaryl = O=C(CCCC(=O)[*:2])[*:1]; X2 = CC(=O)NCCCN(CC(=O)[*:2])[*:1]; Gly(N(CH2)3NH2) = NCCCNCC(=O)O; Suc = O=C(CCC(=O)[*:2])[*:1]; X1 = CNC(=O)CCCCC(=O)*

Tests used:
Substance-K receptor [1] = target: T1, Substance-K receptor (Rattus norvegicus, UniProt P16610); experiment: Effective concentration to activate Tachykinin receptor 2 in rat vas deferens (RVD)
T1 sequence (P16610 whole entry): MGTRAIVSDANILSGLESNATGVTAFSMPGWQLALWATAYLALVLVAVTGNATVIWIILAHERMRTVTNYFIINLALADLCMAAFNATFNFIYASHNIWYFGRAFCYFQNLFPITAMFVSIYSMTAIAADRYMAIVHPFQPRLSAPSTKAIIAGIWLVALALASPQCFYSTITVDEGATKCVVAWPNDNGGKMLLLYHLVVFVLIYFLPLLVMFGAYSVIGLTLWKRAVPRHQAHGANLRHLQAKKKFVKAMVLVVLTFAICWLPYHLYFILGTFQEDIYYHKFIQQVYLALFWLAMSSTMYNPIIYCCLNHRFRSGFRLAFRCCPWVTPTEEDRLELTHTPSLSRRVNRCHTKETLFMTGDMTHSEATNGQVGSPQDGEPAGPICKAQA

Substance-P receptor = Substance-P receptor (Cavia porcellus, UniProt P30547); experiment: Effective concentration to activate Tachykinin receptor 1 in guinea pig ileum(GPI); assay type: tissue-based
Neuromedin-K receptor [2] = target: T2, Neuromedin-K receptor (Rattus norvegicus, UniProt P16177); experiment: Effective concentration to activate Tachykinin receptor 3 in rat portal vein (RPV)
T2 sequence (P16177 whole entry): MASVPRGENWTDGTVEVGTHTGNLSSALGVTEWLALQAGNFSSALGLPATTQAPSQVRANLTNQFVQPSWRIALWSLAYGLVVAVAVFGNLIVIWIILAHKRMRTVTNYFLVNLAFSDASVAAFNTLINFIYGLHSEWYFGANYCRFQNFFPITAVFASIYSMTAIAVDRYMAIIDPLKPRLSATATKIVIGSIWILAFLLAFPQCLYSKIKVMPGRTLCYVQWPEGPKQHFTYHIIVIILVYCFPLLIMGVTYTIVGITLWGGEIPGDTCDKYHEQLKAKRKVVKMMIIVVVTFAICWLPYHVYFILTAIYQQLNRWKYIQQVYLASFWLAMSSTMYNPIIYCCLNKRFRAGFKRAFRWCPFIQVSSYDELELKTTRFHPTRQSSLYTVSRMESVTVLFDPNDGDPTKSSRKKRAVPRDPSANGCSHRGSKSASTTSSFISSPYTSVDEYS
Method in brief: (§1)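 Portal vein from rat killed by decapitation, mounted in a bath at 37 °C under about 0.5 g tension and equilibrated for 1 h. Peptides were then added at 20 min intervals to avoid receptor desensitization, and contractile responses were recorded.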

Neuromedin-K receptor [3] = target: T2, Neuromedin-K receptor; experiment: Effective concentration to activate Tachykinin receptor 3 in rat portal vein(RPV).; method in brief: as §1
Substance-K receptor [4] = target: T1, Substance-K receptor; experiment: Effective concentration to activate Tachykinin receptor 2 in rat vas deferens(RVD)

Chain of Substance-P receptor (P30547 whole entry): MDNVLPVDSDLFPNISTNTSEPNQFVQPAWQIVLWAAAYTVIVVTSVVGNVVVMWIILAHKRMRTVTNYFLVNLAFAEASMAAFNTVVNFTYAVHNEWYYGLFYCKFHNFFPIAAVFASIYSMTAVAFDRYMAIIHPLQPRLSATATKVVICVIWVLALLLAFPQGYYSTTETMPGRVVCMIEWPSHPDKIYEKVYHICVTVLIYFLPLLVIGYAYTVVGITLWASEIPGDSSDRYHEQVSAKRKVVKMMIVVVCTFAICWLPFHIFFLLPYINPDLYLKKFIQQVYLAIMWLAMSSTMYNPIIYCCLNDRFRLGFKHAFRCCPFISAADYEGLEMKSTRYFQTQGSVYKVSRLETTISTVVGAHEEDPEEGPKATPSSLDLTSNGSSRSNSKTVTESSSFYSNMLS

## CSCC[C@H](NC(=O)[C@H](CC(C)C)NC(=O)CN(CCCN)C(=O)[C@H](Cc1ccccc1)NC(=O)[C@H](Cc1ccccc1)NC(=O)[C@H](CCCNC(=N)N)NC(C)=O)C(N)=O (Ac-RFF[Gly(N(CH2)3NH2)]LM-NH2)
Substance-K receptor [1]
  pEC50: < 4.00
Substance-P receptor
  pEC50: 6.52
Neuromedin-K receptor [2]
  pEC50: 5.70

## CSCC[C@H](NC(=O)[C@H](CC(C)C)NC(=O)CN1CCNC(=O)CCC(=O)NCC(=O)N[C@@H](CCCN=C(N)N)C(=O)N[C@@H](Cc2ccccc2)C(=O)N[C@@H](Cc2ccccc2)C1=O)C(N)=O (GRFF[N(2-Aminoethyl)Gly]LM-NH2; linker N-5 via Suc)
Substance-K receptor [1]
  pEC50: < 4.30
Substance-P receptor
  pEC50: < 5.00
Neuromedin-K receptor [2]
  pEC50: < 5.00

## CSCC[C@H](NC(=O)[C@H](CC(C)C)NC(=O)CN1CCNC(=O)CCC(=O)N[C@@H](CCCNC(=N)N)C(=O)N[C@@H](Cc2ccccc2)C(=O)N[C@@H](Cc2ccccc2)C1=O)C(N)=O (RFF[N(2-Aminoethyl)Gly]LM-NH2; linker N-4 via Suc)
Substance-K receptor [1]
  pEC50: < 4.30
Substance-P receptor
  pEC50: 5.40
Neuromedin-K receptor [2]
  pEC50: < 5.00

## CSCC[C@H](NC(=O)[C@H](CC(C)C)NC(=O)CN1CCCCCCNC(=O)CCCC(=O)N[C@@H](CCCN=C(N)N)C(=O)N[C@@H](Cc2ccccc2)C(=O)N[C@@H](Cc2ccccc2)C1=O)C(N)=O (RFF[N(6-aminohexyl)Gly]LM-NH2; linker N-4 via Glutaryl)
Substance-K receptor [1]
  pEC50: < 4.30
Substance-P receptor
  pEC50: 7.22
Neuromedin-K receptor [2]
  pEC50: 6.00

## CSCC[C@H](NC(=O)[C@H](CC(C)C)NC(=O)CN1CCCCCCNC(=O)CCC(=O)N[C@@H](CCCN=C(N)N)C(=O)N[C@@H](Cc2ccccc2)C(=O)N[C@@H](Cc2ccccc2)C1=O)C(N)=O (RFF[N(6-aminohexyl)Gly]LM-NH2; linker N-4 via Suc)
Substance-K receptor [1]
  pEC50: < 4.30
Substance-P receptor
  pEC50: 6.80
Neuromedin-K receptor [2]
  pEC50: 6.00

## CSCC[C@H](NC(=O)[C@H](CC(C)C)NC(=O)CN1CCCNC(=O)CCCCC(=O)N[C@@H](CCCN=C(N)N)C(=O)N[C@@H](Cc2ccccc2)C(=O)N[C@@H](Cc2ccccc2)C1=O)C(N)=O (RFF[NGly(3-aminopropyl)]LM-NH2; linker N-4 via Adipoyl)
Substance-K receptor [1]
  pEC50: < 3.70
Substance-P receptor
  pEC50: 8.30
Neuromedin-K receptor [2]
  pEC50: < 5.00

## CSCC[C@H](NC(=O)[C@H](CC(C)C)NC(=O)CN1CCCNC(=O)CCCC(=O)N[C@@H](CCCN=C(N)N)C(=O)N[C@@H](Cc2ccccc2)C(=O)N[C@@H](Cc2ccccc2)C1=O)C(N)=O (RFF[NGly(3-aminopropyl)]LM-NH2; linker N-4 via Glutaryl)
Substance-K receptor [1]
  pEC50: < 4.30
Substance-P receptor
  pEC50: 7.96
Neuromedin-K receptor [2]
  pEC50: < 5.00

## CSCC[C@H](NC(=O)[C@H](CC(C)C)NC(=O)CN1CCCNC(=O)CCC(=O)N[C@@H](CCCN=C(N)N)C(=O)N[C@@H](Cc2ccccc2)C(=O)N[C@@H](Cc2ccccc2)C1=O)C(N)=O (RFF[NGly(3-aminopropyl)]LM-NH2; linker N-4 via Suc)
Substance-K receptor [1]
  pEC50: < 4.30
Substance-P receptor
  pEC50: 6.74
Neuromedin-K receptor [2]
  pEC50: < 5.00

## CNC(=O)CCCCC(=O)N[C@@H](CCCNC(=N)N)C(=O)N[C@@H](Cc1ccccc1)C(=O)N[C@@H](Cc1ccccc1)C(=O)N(CCCNC(C)=O)CC(=O)N[C@@H](CC(C)C)C(=O)N[C@@H](CCSC)C(N)=O (X1-RFF[X2]LM-NH2)
Neuromedin-K receptor [3]
  pEC50: 5.70
Substance-K receptor [4]
  pEC50: < 4.00
Substance-P receptor
  pEC50: 6.40

## CSCC[C@H](NC(=O)[C@H](CC(C)C)NC(=O)CNC(=O)[C@H](Cc1ccccc1)N(C)C(=O)[C@H](Cc1ccccc1)NC(=O)[C@H](CC(=O)O)NC(=O)CCC(=O)O)C(N)=O [SENKTIDE]
Substance-K receptor [1]
  pEC50: < 3.70
Substance-P receptor
  pEC50: 4.46

## Ac-RFFPLM-NH2
Substance-K receptor [1]
  pEC50: < 3.70
Neuromedin-K receptor [3]
  pEC50: < 4.30
Substance-P receptor
  pEC50: 8.52
